Shown are actives, neighbours in structure and some others; about 3.5% of the full set was active somewhere.
MrgX1 antag: human MrgX1 receptor antagonism, primary screen; Q96LB2; B-score at 10 µM; MRGX1-HEK293 calcium flux, Fluo-4, BAM8-22 antagonism; active compounds read low; 1.3% of 310,000 active;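 active = calcium-response B-score plate-corrected more than 3 library SD below zero, starting fluorescence within 5 deviations, no agonist response on first addition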;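 note: peak minus trough fluorescence over baseline after final BAM8-22 challenge near maximal dose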
Target sequence (Q96LB2 whole entry, looked up): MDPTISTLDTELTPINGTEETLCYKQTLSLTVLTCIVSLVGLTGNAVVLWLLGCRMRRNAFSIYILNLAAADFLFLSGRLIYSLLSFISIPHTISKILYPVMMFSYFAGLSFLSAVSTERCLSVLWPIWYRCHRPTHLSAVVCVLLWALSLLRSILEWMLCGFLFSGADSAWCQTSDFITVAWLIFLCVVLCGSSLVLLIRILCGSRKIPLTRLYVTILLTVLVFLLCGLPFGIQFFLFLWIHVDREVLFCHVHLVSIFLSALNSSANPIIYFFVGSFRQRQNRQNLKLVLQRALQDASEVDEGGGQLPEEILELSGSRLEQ
MrgX1 PAM: allosterically activates human MrgX1 receptor signaling; MrgX1-HEK293, Fluo-4 calcium flux, FDSS; active compounds read high; B-score at 10 µM; 0.63% of 310,000 active;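 active = plate-corrected calcium response at least 3 library SD above typical, normal starting fluorescence, not activating the receptor alone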;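 note: compound read alongside a low EC10 to EC30 dose of BAM8-22 agonist; peak minus trough fluorescence over baseline measured at the second addition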
RGS4 act: potentiators or activators of RGS4. AID 463111. 0.92% of 310,000 active. B-score at 10 µM. HEK293 M3R/inducible RGS4, carbachol calcium flux Fluo4; active compounds read low;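 active = B-score of the integrated calcium signal more than 4 SD below the library mean, with starting fluorescence not abnormally high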;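 note: negative B-score means reduced calcium response which marks RGS4 activation or potentiation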
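Reagent: ECmax carbachol challenge; Test system: M3R-expressing HEK293 line, RGS4 induced by doxycycline; Schedule: overnight RGS4 induction, 30 min dye load 37 °C, 20 min compound RT; Detection: calcium dye Fluo4 fluorescence; Read-out: Agonist-evoked peak-minus-minimum fluorescence over baseline, integrated ratio, B score.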
RGS4 inh: inhibitors of human RGS4 | B-score at 10 µM | 0.45% of 310,000 active | AID 463165 | HEK293 M3R/RGS4 inducible, Fluo-4 calcium flux; active compounds read high; triggered by carbachol at its EC20;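 active = B-score, a plate-corrected calcium signal, over three deviations above library mean, with baseline fluorescence within five deviations of library mean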;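 note: RGS4 expression induced by doxycycline in cells with stable M3 receptor; B-score is computed from the integrated fluorescence ratio over baseline after carbachol; higher B-score means a larger calcium signal and so more RGS4 inhibition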
Target sequence (P49798 whole entry, looked up): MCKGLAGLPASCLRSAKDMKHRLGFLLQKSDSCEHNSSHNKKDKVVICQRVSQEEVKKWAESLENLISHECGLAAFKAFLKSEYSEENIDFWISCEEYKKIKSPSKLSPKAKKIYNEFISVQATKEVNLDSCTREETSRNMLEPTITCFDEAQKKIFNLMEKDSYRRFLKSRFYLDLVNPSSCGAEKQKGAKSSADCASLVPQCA
MrgX1 agonist: human MrgX1 receptor agonism, primary screen. 0.44% of 310,000 active. B-score at 10 µM. AID 588627. Q96LB2. MrgX1-HEK293 cells, Fluo-4 calcium fluorescence, agonist mode; active compounds read high;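 active = calcium response B-score plate-corrected fluorescence ratio at least 3 library SD, with starting fluorescence B-score inside 5 SD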
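Assay system: MrgX1-expressing HEK293 cells / Amount: fifteen thousand cells per well / Doses: test compound in the initial addition of three / Timing: cells plated overnight, dye loaded 0.5 h 37 °C, 0.5 h room temperature / Technique: kinetic calcium dye fluorescence, Fluo-4 NW / Control set: positive and negative controls per plate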
Numbers stand for hits; 0 = inactive; - = no result given.

SMILES	MrgX1 antag	MrgX1 PAM	RGS4 act	RGS4 inh	MrgX1 agonist
CCN(CC)Cc1c(C(=O)N/N=C/c2ccc(C)o2)nnn1-c1nonc1N	0	0	0	0	0
O=C1CCCC(O)=C1N=Nc1ccc2c(c1)OCO2	-5	0	0	0	0
c1cc2c(cc1OCCNC1CCCC1)CCC2	0	0	0	0	0
Cc1ccc(N2C(=O)C3C=NNC3C2=O)cc1 (stereo not given)	-4.99	0	0	0	0
Cc1ccccc1NC(=S)NN1CCN(C)CC1	0	0	0	0	0
O=C(/C=C\Nc1ccc2c(c1)OCO2)c1ccc(Cl)s1	0	0	0	0	0
Cc1c(Cl)cccc1NC(=O)c1ncn[nH]1	0	0	0	0	0
Cc1ccc(-c2nc3ccc([N+](=O)[O-])cc3[nH]2)cc1	0	0	0	0	0
Cc1c(Cl)c([N+](=O)[O-])nn1CC(=O)Nc1ccc2c(c1)OCO2	0	0	0	0	0
O=C(/C=C/c1ccco1)Nc1ccc2c(c1)OCO2	0	0	0	0	0
CN(C)c1ncnc2sc(-c3ccccc3)cc12	-7.1	0	0	0	0
CN=c1scc(-c2ccccc2F)n1/N=C/c1ccc[nH]1	0	6.98	0	0	0
O=C(O)CCCCCN1C(=O)/C(=C\c2cn(-c3ccccc3)nc2-c2cccs2)SC1=S	0	0	-6.98	0	0
COc1ccc(/C=C(\C#N)C(=O)c2c(C)[nH]c3ccccc23)cc1OC	0	0	0	0	32
O=C(NNc1c2ccccc2nc2ccccc12)c1ccccc1O	0	0	0	0	0
O=C(Nc1nc2ccccc2[nH]1)NC1CCCCC1	0	0	0	0	0
CCc1ccc2oc(=O)cc(CN3CCC(C)CC3)c2c1	0	0	0	0	29
CC1(C)Cc2noc(N)c2C(C)(C)N1O	-6.3	0	0	0	0
COC(=O)C1=NN(C(=O)c2ccc(Cl)cc2)C(O)(c2ccccc2)C1 (stereo not given)	0	0	0	0	39
CC(=O)OC1COC(OC2C(O)C(C)OC(OC3C(OC4CCC5(C)C(CCC6(C)C5CC=C5C7CC(C)(C)CCC7(C(=O)O)CCC56C)C4(C)CO)OCC(O)C3O)C2O)C(O)C1OC(C)=O (stereo not given)	0	0	-	-	219
Cc1nn(-c2ccccc2)c(N2CCCC2)c1/C=N/NC(=O)c1ccccc1O	-7.18	0	0	0	0
C[C@H]1CN=C2N(CCNC(=O)CCC3CCCCC3)[C@H](Cc3ccc(O)cc3)CN21	0	0	0	0	0
O=C(c1ccccc1)C(Nc1ccccn1)c1ccccc1 (stereo not given)	0	0	-7.5	0	0
Cc1ccc(NC(=O)c2cccc(NC(=O)/C=C/c3ccco3)c2)cc1C	0	0	-9.62	0	0
CC(C)C(NC(=O)c1ccccc1)c1nnc(SCC(=O)NC2CCCC2)n1C (stereo not given)	0	0	0	0	0
SMILES	MrgX1 antag	MrgX1 PAM	RGS4 act	RGS4 inh	MrgX1 agonist
O=C(NCc1cccnc1)c1ccc(Cn2c(=S)[nH]c3ccc(Br)cc3c2=O)cc1	0	0	0	0	0
COc1ccccc1NC(=S)N/N=C/c1cccc(C)c1	0	0	0	0	0
Cc1ccccc1C(OCCN(C(C)C)C(C)C)c1ccccc1 (stereo not given)	0	0	-8.6	0	0
NC(N)=N/N=C/c1ccc(OCc2ccccc2Cl)cc1	0	0	-10.3	0	0
CCn1c(=O)c2cc(C(=O)N(C)c3ccc(OC)cc3OC)sc2c2ccccc21	0	0	0	0	0
O=C(O)CCCCCNC(=O)c1ccccc1	0	0	0	0	0
O=C(N/N=C/c1ccc(O)c(O)c1)NC12CC3CC(CC(C3)C1)C2	0	0	0	5.07	0
CN(C)CCCNc1ncnc2oc(-c3ccccc3)c(-c3ccccc3)c12	0	0	0	0	0
O=S(=O)(Cc1ccccc1)N=Nc1c(O)[nH]c2ccc(Br)cc12	0	10.5	0	0	0
C/C(=N\NC(=O)c1ccc(Cn2cc(Br)cn2)o1)c1ccc(NC(=O)c2ccoc2C)cc1	-	-	-9.5	0	-
Cc1cc(C)cc(NC(=O)COc2coc(CN3CCc4ccccc4C3)cc2=O)c1	0	0	0	0	0
COc1cccc(/C=C(/C(=O)OCC(=O)NCC2CCCO2)c2ccccc2)c1 (stereo not given)	0	0	0	0	0
CC(C)(C)c1ccc(OCCCNC2CCCC2)cc1	0	0	-7.37	0	0
CN1CCN(CCCNC(=O)c2ccc(/C=C3\Oc4ccccc4N(Cc4ccccc4F)C3=O)cc2)CC1	0	0	-8.3	0	0
O=[N+]([O-])c1cccnc1S(=O)(=O)c1ccccc1	0	0	0	0	0
Cc1ccc(C(C(=O)NC2CCCCC2)N2CCCC2)cc1 (stereo not given)	0	0	0	0	0
O=C(NCCN1CCOCC1)C1CC(=O)N(c2ccc(F)cc2)C1 (stereo not given)	0	0	0	0	0
NS(=O)(=O)c1ccc(-c2ccc(/C=C3\SC(=S)N(C4CCS(=O)(=O)C4)C3=O)o2)cc1 (stereo not given)	-8.6	0	0	0	0
Cc1c(NC(=O)CS(=O)(=O)c2ccccc2)c(=O)n(-c2ccccc2)n1C	0	0	0	0	0
N#C/C(=C/c1ccc(N2CCCCC2)o1)c1cccc(F)c1	-6.4	0	0	0	0
COc1ccc(OCc2cc(C(=O)NCc3cccc(C)n3)no2)c(Cl)c1	0	0	0	0	0
CC1=NN(c2ccc(C)cc2)C(=O)/C1=C\c1ccc(Br)s1	-6.5	0	0	0	0
CCOC(=O)c1cnc2c(Cl)c(Cl)ccc2c1N1CCN(C)CC1	0	0	0	0	0
O=[N+]([O-])c1ccc(N/N=C/c2c[nH]c3ccccc23)cc1	-9.09	0	0	0	0
Cc1sc(N)nc1-c1c(C)n(C)c2ccccc12	0	0	0	0	0
Cc1ccc2oc(-c3cccc(NC(=S)NC(=O)/C=C/c4ccco4)c3)nc2c1	0	0	-7.09	0	0
CC1(c2nnc(-c3cccc(Cl)c3)o2)CC(c2ccc(OC(F)(F)F)cc2)=NO1 (stereo not given)	0	0	0	0	0
CCOc1ccc(N(CC(=O)N2CCc3ccccc32)S(=O)(=O)c2c(C)noc2C)cc1	0	0	0	0	0
O=C(NCCc1ccccc1)NC(Cc1ccccc1)C(=O)O (stereo not given)	0	0	0	0	0
